The target of assay [1] is T1, Phosphatidylinositol 4,5-bisphosphate 3-kinase catalytic subunit alpha isoform (Homo sapiens, UniProt P42336). The experiment in a line: Inhibition of N-terminal His-6-tagged full length human PI3Kalpha expressed in baculovirus-infected sf9 cells after 30 mins by TR-FRET assay. The method in brief: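 IC50 is the mean of at least three independent experiments, each run in duplicate. Typical variation was below 20%.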
On the technique in general: TR-FRET usually uses a lanthanide donor and a delayed reading to cut background.

In assay [2] the test system is Phosphatidylinositol 4,5-bisphosphate 3-kinase catalytic subunit alpha isoform (Homo sapiens), P42336 [Y836A]. Briefly: Ratio of PI103 IC50 to compound IC50 for full length human PI3Kalpha Y836A mutant. The method in brief: (§1)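 Inhibitor IC50s were determined against wild-type PI3Kα and the M772A, D810A and Y836A mutants. The mutants were expressed and purified in-house. […] Fold change is the PI103 IC50 divided by the compound IC50 on the same enzyme form.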
Phosphatidylinositol 4,5-bisphosphate 3-kinase catalytic subunit alpha isoform (Homo sapiens), P42336 [Y836A], sequence (P42336 whole entry Y836A, canonical isoform): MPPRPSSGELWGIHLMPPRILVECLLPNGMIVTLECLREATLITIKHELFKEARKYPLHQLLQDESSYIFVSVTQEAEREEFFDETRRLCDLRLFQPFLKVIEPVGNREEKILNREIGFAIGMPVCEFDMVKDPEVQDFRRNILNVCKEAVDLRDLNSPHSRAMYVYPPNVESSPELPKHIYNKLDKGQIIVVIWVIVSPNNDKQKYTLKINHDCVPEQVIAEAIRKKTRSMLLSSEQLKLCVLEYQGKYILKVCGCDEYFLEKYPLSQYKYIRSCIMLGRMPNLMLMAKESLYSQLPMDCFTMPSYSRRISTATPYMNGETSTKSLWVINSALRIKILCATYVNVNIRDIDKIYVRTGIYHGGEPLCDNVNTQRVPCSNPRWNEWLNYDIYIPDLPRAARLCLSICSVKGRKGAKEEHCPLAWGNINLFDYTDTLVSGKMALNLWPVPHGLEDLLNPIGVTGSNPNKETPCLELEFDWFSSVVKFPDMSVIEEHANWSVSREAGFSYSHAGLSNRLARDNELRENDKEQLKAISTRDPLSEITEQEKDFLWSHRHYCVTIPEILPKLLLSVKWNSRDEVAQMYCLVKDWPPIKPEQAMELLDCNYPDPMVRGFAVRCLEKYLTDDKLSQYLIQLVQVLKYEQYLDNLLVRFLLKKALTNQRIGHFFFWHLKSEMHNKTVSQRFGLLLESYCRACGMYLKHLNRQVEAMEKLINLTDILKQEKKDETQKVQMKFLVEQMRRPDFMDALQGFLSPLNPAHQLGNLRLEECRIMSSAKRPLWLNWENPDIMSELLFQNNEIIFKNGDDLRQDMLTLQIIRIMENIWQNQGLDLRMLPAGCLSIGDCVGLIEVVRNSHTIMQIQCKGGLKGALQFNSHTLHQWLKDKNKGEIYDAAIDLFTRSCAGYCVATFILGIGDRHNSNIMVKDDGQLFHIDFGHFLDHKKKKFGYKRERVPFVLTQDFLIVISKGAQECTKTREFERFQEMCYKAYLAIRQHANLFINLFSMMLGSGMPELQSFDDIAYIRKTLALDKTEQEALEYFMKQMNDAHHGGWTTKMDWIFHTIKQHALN

Assay [3] has as its target Phosphatidylinositol 4,5-bisphosphate 3-kinase catalytic subunit alpha isoform (Homo sapiens, UniProt P42336, Y836A). Briefly: Inhibition of GST-tagged full length human PI3Kalpha Y836A mutant expressed in baculovirus-infected sf9 cells after 30 mins by TR-FRET assay. The method in brief: (§2)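 Each mutant PI3Kα was expressed and purified in-house. IC50 is the mean of at least three independent experiments, each run in duplicate.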

For assay [4], the target named is T1, Phosphatidylinositol 4,5-bisphosphate 3-kinase catalytic subunit alpha isoform. The experiment in a line: Ratio of PI103 IC50 to compound IC50 for full length human PI3Kalpha. In outline: as §1
Assay [5] concerns Phosphatidylinositol 4,5-bisphosphate 3-kinase catalytic subunit alpha isoform (Homo sapiens), P42336 [M772A]. Briefly: Ratio of PI103 IC50 to compound IC50 for full length human PI3Kalpha M772A mutant. In outline:
as §1

Assay [6] deals with Phosphatidylinositol 4,5-bisphosphate 3-kinase catalytic subunit alpha isoform (Homo sapiens, UniProt P42336, D810A). The experiment in a line: Inhibition of GST-tagged full length human PI3Kalpha D810A mutant expressed in baculovirus-infected sf9 cells after 30 mins by TR-FRET assay. In outline: as §2
Phosphatidylinositol 4,5-bisphosphate 3-kinase catalytic subunit alpha isoform (Homo sapiens, UniProt P42336, D810A), sequence (P42336 whole entry D810A, canonical isoform): as the sequence (P42336 whole entry Y836A, canonical isoform) above, with D810A, A836Y counted along it
The target of assay [7] is Phosphatidylinositol 4,5-bisphosphate 3-kinase catalytic subunit alpha isoform (Homo sapiens, UniProt P42336, M772A). Briefly: Inhibition of GST-tagged full length human PI3Kalpha M772A mutant expressed in baculovirus-infected sf9 cells after 30 mins by TR-FRET assay. The method in brief:
as §2

Assay [8] concerns Phosphatidylinositol 4,5-bisphosphate 3-kinase catalytic subunit alpha isoform (Homo sapiens), P42336 [D810A]. The experiment in a line: Ratio of PI103 IC50 to compound IC50 for full length human PI3Kalpha D810A mutant. The method in brief:
as §1

A word on the IC50: it is the concentration that inhibits the measured activity by half.

T1 sequence (P42336 whole entry, canonical isoform): as the sequence (P42336 whole entry Y836A, canonical isoform) above, with A836Y counted along it
Phosphatidylinositol 4,5-bisphosphate 3-kinase catalytic subunit alpha isoform (Homo sapiens, UniProt P42336, M772A), sequence (P42336 whole entry M772A, canonical isoform): as the sequence (P42336 whole entry Y836A, canonical isoform) above, with M772A, A836Y counted along it
Phosphatidylinositol 4,5-bisphosphate 3-kinase catalytic subunit alpha isoform (Homo sapiens), P42336 [M772A], sequence (P42336 whole entry M772A, canonical isoform): as the sequence (P42336 whole entry Y836A, canonical isoform) above, with M772A, A836Y counted along it
Phosphatidylinositol 4,5-bisphosphate 3-kinase catalytic subunit alpha isoform (Homo sapiens, UniProt P42336, Y836A), sequence (P42336 whole entry Y836A, canonical isoform): as the sequence (P42336 whole entry Y836A, canonical isoform) above
Phosphatidylinositol 4,5-bisphosphate 3-kinase catalytic subunit alpha isoform (Homo sapiens), P42336 [D810A], sequence (P42336 whole entry D810A, canonical isoform): as the sequence (P42336 whole entry Y836A, canonical isoform) above, with D810A, A836Y counted along it

For `Oc1cc(F)cc(-c2nc(N3CCOCC3)c3oc4ncccc4c3n2)c1`, in assay [1], the IC50 is 40.9 nM.

Regarding `O=[N+]([O-])c1cc(O)cc(-c2nc(N3CCOCC3)c3oc4ncccc4c3n2)c1`, in assay [1], the concentration for half-maximal inhibition (IC50) was over 10000 nM.

Take `Oc1cc(O)cc(-c2nc(N3CCOCC3)c3oc4ncccc4c3n2)c1`: the Ratio IC50 in assay [2] worked out at 5.7; in assay [4] it was 3; in assay [5] it was 19.4; in assay [8], 1.2. In addition, the IC50 is 140 nM in assay [3], 61.3 nM in assay [6], 53.4 nM in assay [7] and 5.9 nM in assay [1].

In the case of `Nc1cc(O)cc(-c2nc(N3CCOCC3)c3oc4ncccc4c3n2)c1`, the IC50 in assay [1] came out at 20.6 nM.

With `Oc1cc(Cl)cc(-c2nc(N3CCOCC3)c3oc4ncccc4c3n2)c1`, in assay [1], the IC50 stood at 990 nM.

For `Oc1cc(Br)cc(-c2nc(N3CCOCC3)c3oc4ncccc4c3n2)c1`, half-maximal inhibition in assay [1] (IC50) was put at 1210 nM.

Regarding `Cc1cc(O)cc(-c2nc(N3CCOCC3)c3oc4ncccc4c3n2)c1`, the IC50 in assay [1] was over 10000 nM.

Consider `Oc1cc(-c2nc(N3CCOCC3)c3oc4ncccc4c3n2)cc(C(F)(F)F)c1`, for which the half-maximal inhibitory concentration (IC50) in assay [1] is over 10000 nM.
